For data set [1], the system named is Aurk (Aurora kinase). The experiment in a line: Inhibition of Aurk in mouse L929sA cells transfected with human Fas assessed as reduction in cell growth at 3 uM after 24 hrs in presence of TNF by Hoechst 33342 staining-based microscopic assay relative to control.
In data set [2] the target is T1, Receptor-interacting serine/threonine-protein kinase 1 (Mus musculus) (UniProt Q60855).
T1 sequence (whole entry): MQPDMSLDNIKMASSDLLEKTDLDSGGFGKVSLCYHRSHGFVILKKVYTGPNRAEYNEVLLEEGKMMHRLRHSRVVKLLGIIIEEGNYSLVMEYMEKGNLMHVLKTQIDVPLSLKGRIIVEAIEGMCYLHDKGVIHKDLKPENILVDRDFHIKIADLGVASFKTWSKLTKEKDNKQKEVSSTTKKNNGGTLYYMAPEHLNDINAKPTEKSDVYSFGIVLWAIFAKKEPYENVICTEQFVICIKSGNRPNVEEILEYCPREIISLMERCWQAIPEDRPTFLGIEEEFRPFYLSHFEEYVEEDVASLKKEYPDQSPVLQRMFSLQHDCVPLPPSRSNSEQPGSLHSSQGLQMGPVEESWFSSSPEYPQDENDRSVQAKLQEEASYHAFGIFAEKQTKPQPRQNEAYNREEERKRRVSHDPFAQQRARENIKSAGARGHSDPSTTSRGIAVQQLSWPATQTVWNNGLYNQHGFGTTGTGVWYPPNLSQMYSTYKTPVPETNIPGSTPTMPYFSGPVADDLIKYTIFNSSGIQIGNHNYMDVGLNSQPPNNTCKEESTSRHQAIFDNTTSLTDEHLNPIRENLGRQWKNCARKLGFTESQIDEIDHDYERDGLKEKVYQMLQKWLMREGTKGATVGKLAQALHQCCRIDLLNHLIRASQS
The experiment in a line: Inhibition of RIPK1 in mouse L929sA cells transfected with human Fas assessed as inhibition in TNF-induced necroptosis at 3 uM pretreated for 0.5 hrs followed by TNF and zVAD.fmk addition measured after 3 hrs by Hoechst 33342/propidium iodide staining-based assay relative to control. It counts as cell-based.

For data set [3], the target named is T1, Receptor-interacting serine/threonine-protein kinase 1 (Mus musculus). The data set is described as follows: Inhibition of RIPK1 in mouse L929sA cells transfected with human Fas assessed as inhibition in TNF-induced necroptosis at 3 uM pretreated for 24 hrs followed by TNF and zVAD.fmk addition measured after 3 hrs by Hoechst 33342/propidium iodide staining-based assay relative to control. It counts as cell-based.

Data set [4] is described as follows: Inhibition of Aurk mouse L929sA cells transfected with human Fas assessed as increase in nuclear area after 24 hrs in presence of TNF by Hoechst 33342 staining-based microscopic assay. The gist of the method:
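L929sAhFAS cells treated with compound; mean nuclear area is measured and fitted as a sigmoidal dose–response curve.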

Data set [5] can be described thus: Inhibition of Aurk mouse L929sA cells transfected with human Fas assessed as reduction in cell growth after 24 hrs in presence of TNF by Hoechst 33342 staining-based microscopic assay. The gist of the method: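 L929sAhFAS cells exposed to compound; total cell number is counted after 24 h. IC50 is fitted from a dose–response curve of cell growth.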
The subject of data set [6] is Aurk (Aurora kinase). The experiment in a line: Inhibition of Aurk in mouse L929sA cells transfected with human Fas assessed as increase in nuclear area at 3 uM after 24 hrs in presence of TNF by Hoechst 33342 staining-based microscopic assay relative to control. It counts as cell-based.

The term inhibition denotes the share of the control response that was lost under treatment. Broadly, the IC50 is the point on the concentration scale where inhibition reaches its midpoint. Take `Cc1[nH]nc(Nc2cc(N3CCN(C)CC3)nc(Sc3ccc(NC(=O)C4CCCCC4)cc3)n2)c1C`: the inhibition at 24 h, 3 µM with Aurk (Aurora kinase) [1] and in the data set on Aurk (Aurora kinase) [6] was < 50% each time. Also, the inhibition in data set [2] and in data set [3] was < 50% in each case. Moreover, the IC50 in data set [4] and in data set [5] was > 3 µM each time.
As for `Cc1cc(Nc2nc(Nc3ccc(NC(=O)C4CC4)cc3)nc(N3CCOCC3)n2)n[nH]1`, the inhibition at 24 h, 3 µM in the data set on Aurk (Aurora kinase) [1] and in the data set with Aurk (Aurora kinase) [6] was < 50% throughout. The IC50 in data set [4] and in data set [5] was > 3 µM in each case.
Turning to `Cc1cc(Nc2nc(Nc3ccc(NC(=O)C4CCCCC4)cc3)nc(N3CCCCC3)n2)n[nH]1`, the inhibition at 24 h, 3 µM with Aurk (Aurora kinase) [1] and in the data set on Aurk (Aurora kinase) [6] was < 50% in each case. For the same molecule, the inhibition in data set [2] and in data set [3] was < 50% throughout. The IC50 in data set [4] and in data set [5] was > 3 µM each time.
For the molecule `Cc1cc(Nc2cc(N3CCN(C)CC3)nc(Nc3ccc(NC(=O)C4CCCCC4)cc3)n2)n[nH]1`, the inhibition at 24 h, 3 µM in the data set on Aurk (Aurora kinase) [1] and in the data set on Aurk (Aurora kinase) [6] was < 50% each time. The IC50 in data set [4] and in data set [5] was > 3 µM each time.
As for `Cc1cc(Nc2nc(Sc3ccc(NC(=O)C4CCCCC4)cc3)nc(N3CCOCC3)n2)n[nH]1`, the inhibition in data set [2] is < 50%. The 50% inhibitory concentration (IC50) in data set [4] was > 3 µM; in data set [5], 2.17 µM. Moreover, the inhibition at 24 h, 3 µM in the data set on Aurk (Aurora kinase) [6] is < 50%.
For the molecule `Cc1cc(Nc2cc(N3CCCCC3)nc(Sc3ccc(NC(=O)C4CC4)cc3)n2)n[nH]1`, the IC50 in data set [4] was found to be 1 µM; in data set [5], 1.32 µM.
`Cc1[nH]nc(Nc2nc(Sc3ccc(NC(=O)C4CC4)cc3)nc(N3CCCCC3)n2)c1C`: the inhibition at 24 h, 3 µM with Aurk (Aurora kinase) [1] and with Aurk (Aurora kinase) [6] was < 50% each time. Further, the inhibition in data set [2] and in data set [3] was < 50% in each case. For the same molecule, the IC50 in data set [4] and in data set [5] was > 3 µM in each case.
Take `Cc1[nH]nc(Nc2nc(Nc3ccc(NC(=O)C4CCCCC4)cc3)nc(N3CCCCC3)n2)c1C`: the inhibition at 24 h, 3 µM in the data set on Aurk (Aurora kinase) [1] and in the data set with Aurk (Aurora kinase) [6] was < 50% throughout. Moreover, the inhibition in data set [2] and in data set [3] was < 50% each time. Further, the IC50 in data set [4] and in data set [5] was > 3 µM each time.
In the case of `Cc1cc(Nc2cc(N3CCCCC3)nc(Nc3ccc(NC(=O)C4CCCCC4)cc3)n2)n[nH]1`, the inhibition at 24 h, 3 µM in the data set with Aurk (Aurora kinase) [1] and in the data set with Aurk (Aurora kinase) [6] was < 50% each time. The inhibition in data set [2] was < 50%. Also, the IC50 in data set [4] and in data set [5] was > 3 µM throughout.
Regarding `Cc1cc(Nc2cc(N3CCOCC3)nc(Sc3ccc(NC(=O)C4CC4)cc3)n2)n[nH]1`, the results for the IC50 in data set [4] and in data set [5] were 1.04 µM and 1 µM, respectively.
Take `Cc1[nH]nc(Nc2nc(Nc3ccc(NC(=O)C4CC4)cc3)nc(N3CCOCC3)n2)c1C`: the inhibition at 24 h, 3 µM in the data set on Aurk (Aurora kinase) [1] and in the data set with Aurk (Aurora kinase) [6] was < 50% throughout. Further, the inhibition in data set [2] and in data set [3] was < 50% in each case. Moreover, the IC50 in data set [4] and in data set [5] was > 3 µM in each case.
Consider `Cc1cc(Nc2cc(N3CCOCC3)nc(Nc3ccc(NC(=O)C4CCCCC4)cc3)n2)n[nH]1`, for which the IC50 was > 3 µM in data set [4] and 2.25 µM in data set [5]. The inhibition at 24 h, 3 µM in the data set with Aurk (Aurora kinase) [6] was < 50%.
Turning to `Cc1cc(Nc2cc(N3CCCCC3)nc(Sc3ccc(NC(=O)C4CCCCC4)cc3)n2)n[nH]1`, the IC50 in data set [4] is > 3 µM; in data set [5], 0.813 µM. Also, the inhibition at 24 h, 3 µM in the data set on Aurk (Aurora kinase) [6] was < 50%.
Take `Cc1[nH]nc(Nc2cc(N3CCN(C)CC3)nc(Nc3ccc(NC(=O)C4CCCCC4)cc3)n2)c1C`: the inhibition at 24 h, 3 µM in the data set with Aurk (Aurora kinase) [1] and in the data set with Aurk (Aurora kinase) [6] was < 50% each time. Also, the inhibition in data set [2] and in data set [3] was < 50% each time. Besides, the IC50 in data set [4] and in data set [5] was > 3 µM each time.
On to `Cc1[nH]nc(Nc2nc(Sc3ccc(NC(=O)C4CCCCC4)cc3)nc(N3CCOCC3)n2)c1C`, for which the inhibition at 24 h, 3 µM with Aurk (Aurora kinase) [1] and in the data set with Aurk (Aurora kinase) [6] was < 50% in each case. The inhibition in data set [2] and in data set [3] was < 50% in each case. For the same molecule, the IC50 in data set [4] and in data set [5] was > 3 µM throughout.
Take `Cc1cc(Nc2nc(Sc3ccc(NC(=O)C4CC4)cc3)nc(N3CCOCC3)n2)n[nH]1`: the inhibition at 24 h, 3 µM with Aurk (Aurora kinase) [1] and in the data set with Aurk (Aurora kinase) [6] was < 50% each time. For the same molecule, the half-inhibitory concentration (IC50) in data set [4] and in data set [5] was > 3 µM each time.
For `Cc1[nH]nc(Nc2cc(N3CCN(C)CC3)nc(Nc3ccc(NC(=O)C4CC4)cc3)n2)c1C`, the inhibition at 24 h, 3 µM with Aurk (Aurora kinase) [1] and in the data set on Aurk (Aurora kinase) [6] was < 50% throughout. Further, the inhibition in data set [2] and in data set [3] was < 50% throughout. Besides, the IC50 in data set [4] and in data set [5] was > 3 µM in each case.
As for `Cc1cc(Nc2nc(Nc3ccc(NC(=O)C4CC4)cc3)nc(N3CCCCC3)n2)n[nH]1`, the inhibition at 24 h, 3 µM in the data set on Aurk (Aurora kinase) [1] and with Aurk (Aurora kinase) [6] was < 50% in each case. For the same molecule, the inhibition in data set [2] and in data set [3] was < 50% each time. Further, the IC50 in data set [4] and in data set [5] was > 3 µM each time.
For the molecule `Cc1cc(Nc2nc(Sc3ccc(NC(=O)C4CC4)cc3)nc(N3CCN(C)CC3)n2)n[nH]1`, the inhibition in data set [2] is < 50%. Further, the figures for the IC50 in data set [4] and in data set [5] were 0.8 µM and 0.44 µM, respectively.
For the molecule `Cc1[nH]nc(Nc2nc(Nc3ccc(NC(=O)C4CC4)cc3)nc(N3CCCCC3)n2)c1C`, the inhibition at 24 h, 3 µM with Aurk (Aurora kinase) [1] and in the data set with Aurk (Aurora kinase) [6] was < 50% each time. Further, the inhibition in data set [2] and in data set [3] was < 50% throughout. The IC50 in data set [4] and in data set [5] was > 3 µM throughout.
Consider `Cc1[nH]nc(Nc2cc(N3CCOCC3)nc(Sc3ccc(NC(=O)C4CCCCC4)cc3)n2)c1C`, for which the inhibition at 24 h, 3 µM in the data set with Aurk (Aurora kinase) [1] and in the data set on Aurk (Aurora kinase) [6] was < 50% each time. Also, the inhibition in data set [2] and in data set [3] was < 50% each time. The IC50 in data set [4] and in data set [5] was > 3 µM each time.
Turning to `Cc1[nH]nc(Nc2cc(N3CCCCC3)nc(Nc3ccc(NC(=O)C4CC4)cc3)n2)c1C`, the inhibition at 24 h, 3 µM in the data set with Aurk (Aurora kinase) [1] and in the data set with Aurk (Aurora kinase) [6] was < 50% throughout. In addition, the inhibition in data set [2] and in data set [3] was < 50% in each case. Also, the IC50 in data set [4] and in data set [5] was > 3 µM each time.
With `Cc1cc(Nc2nc(Sc3ccc(NC(=O)C4CC4)cc3)nc(N3CCCCC3)n2)n[nH]1`, the inhibition at 24 h, 3 µM with Aurk (Aurora kinase) [1] and with Aurk (Aurora kinase) [6] was < 50% in each case. Further, the inhibition in data set [2] and in data set [3] was < 50% each time. The IC50 in data set [4] and in data set [5] was > 3 µM each time.
With `Cc1cc(Nc2cc(N3CCN(C)CC3)nc(Sc3ccc(NC(=O)C4CCCCC4)cc3)n2)n[nH]1`, the inhibition in data set [2] and in data set [3] was < 50% throughout. In addition, the figures for the IC50 in data set [4] and in data set [5] were > 3 µM and < 0.6 µM, respectively. For the same molecule, in the data set on Aurk (Aurora kinase) [6], the inhibition at 24 h, 3 µM is < 50%.
As to `Cc1cc(Nc2cc(N3CCOCC3)nc(Sc3ccc(NC(=O)C4CCCCC4)cc3)n2)n[nH]1`, the IC50 in data set [4] is < 0.6 µM; in data set [5], 0.214 µM.
`Cc1cc(Nc2nc(Nc3ccc(NC(=O)C4CCCCC4)cc3)nc(N3CCOCC3)n2)n[nH]1`: the inhibition in data set [2] and in data set [3] was < 50% throughout. Also, the IC50 was > 3 µM in data set [4] and 2.3 µM in data set [5]. Moreover, the inhibition at 24 h, 3 µM in the data set on Aurk (Aurora kinase) [6] is < 50%.
